Our source for the Dose and Efficacy values is ChEMBL document CHEMBL1122071, “Avermectin acyl derivatives with anthelmintic activity” (1982).

What all share (type): functional
In assay [1] the test system is Trichostrongylus colubriformis. The experiment in a line: Minimal dose necessary to eliminate > 83% of Trichostrongylus colubriformis infection in gerbils.
The subject of assay [2] is Haemonchus contortus. The experiment in a line: Anthelmintic efficacy against adult Haemonchus contortus (H.c) in sheep at dose of 0.25 mg/kg administered orally. To be noted: route oral. The method, boiled down:
(§1)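 Lambs experimentally infected with mixed gastrointestinal nematodes (H. contortus, O. circumcincta, T. axei, T. colubriformis, C. oncophora, Oe. columbianum) were dosed orally, 1–3 sheep per dose. An untreated infected group of 6 was included, with worm burdens given as the geometric mean number of worms per lamb. Efficacy was scored against adult and, where listed, EL4 stages.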

Assay [3] relates to Cooperia oncophora. The experiment in a line: Anthelmintic efficacy against adult Cooperia oncopphora (C.o) in sheep at dose of 0.25 mg/kg administered orally. Conditions: route oral. The method, boiled down:
as §1

For assay [4], the system named is Teladorsagia circumcincta. The experiment in a line: Anthelmintic efficacy against adult Ostertagia circumcincta (O. c) in sheep at dose of 0.25 mg/kg administered orally. Conditions: route oral. Put shortly: as §1
In assay [5] the test system is Oesophagostomum columbianum. The experiment in a line: Anthelmintic efficacy against Oseophagostomum columbianum (Oe. c) in sheep at dose of 0.25 mg/kg administered orally. Conditions: route oral. The method, boiled down: as §1
The subject of assay [6] is Trichostrongylus colubriformis. The experiment in a line: Anthelmintic efficacy against Trichostrongylus colubriformis (T.c) in sheep at dose of 0.25 mg/kg administered orally. To be noted: route oral. Put shortly:
as §1

For assay [7], the system named is Trichostrongylus axei. The experiment in a line: Anthelmintic efficacy against Trichostrongylus axei (T.a) in sheep at dose of 0.25 mg/kg administered orally. To be noted: route oral. The method, boiled down: as §1
Assay [8] deals with Haemonchus contortus. The experiment in a line: Anthelmintic efficacy against adult Haemonchus contortus (H.c) in sheep at dose of 0.25 mg/kg administered orally; 20-59%. Put shortly:
as §1

Assay [9] relates to Cooperia oncophora. The experiment in a line: Anthelmintic efficacy against adult Cooperia oncopphora (C.o) in sheep at dose of 0.25 mg/kg administered orally; 60-89%. Put shortly: as §1
Assay [10] concerns Teladorsagia circumcincta. The experiment in a line: Anthelmintic efficacy against adult Ostertagia circumcincta (O. c) in sheep at dose of 0.25 mg/kg administered orally; 0-19%. Put shortly: as §1
In assay [11] the test system is Oesophagostomum columbianum. The experiment in a line: Anthelmintic efficacy against Oseophagostomum columbianum (Oe. c) in sheep at dose of 0.25 mg/kg administered orally; 20-59%. Put shortly: as §1
Assay [12] relates to Trichostrongylus colubriformis. The experiment in a line: Anthelmintic efficacy against Trichostrongylus colubriformis (T.c) in sheep at dose of 0.25 mg/kg administered orally; 0-19%. The method, boiled down:
as §1

Assay [13] deals with Trichostrongylus axei. The experiment in a line: Anthelmintic efficacy against Trichostrongylus axei (T.a) in sheep at dose of 0.25 mg/kg administered orally; 0-19%. Put shortly:
as §1

In the case of `CC[C@H](C)[C@H]1O[C@]2(CC(O)[C@@H]1C)C[C@@H]1C[C@@H](C/C=C(\C)[C@@H](OC3CC(OC)C(OC4CC(OC)C(O)C(C)O4)C(C)O3)[C@@H](C)/C=C/C=C3\CO[C@@H]4[C@H](O)C(C)=C[C@@H](C(=O)O1)[C@]34O)O2` (stereo not given in full) [AVERMECTIN B2A], the Dose in assay [1] is 0.0125 mg/kg. For `CCCCCCCC(=O)O[C@H]1[C@H](C)O[C@@H](O[C@H]2[C@H](C)O[C@@H](O[C@@H]3/C(C)=C/C[C@@H]4C[C@@H](C[C@]5(C=C[C@H](C)[C@@H]([C@@H](C)CC)O5)O4)OC(=O)[C@@H]4C=C(C)[C@@H](O)[C@H]5OC/C(=C\C=C\[C@@H]3C)[C@]54O)C[C@H]2OC)C[C@H]1OC`, the Dose in assay [1] was determined as 0.125 mg/kg. The same measure, in the same setting: for `CC[C@H](C)[C@H]1O[C@]2(CC(OC(C)=O)[C@@H]1C)C[C@@H]1C[C@@H](C/C=C(\C)[C@@H](OC3CC(OC)C(OC4CC(OC)C(OC(C)=O)C(C)O4)C(C)O3)[C@@H](C)/C=C/C=C3\CO[C@@H]4[C@H](OC(C)=O)C(C)=C[C@@H](C(=O)O1)[C@]34O)O2` (stereo not given in full) the value was 0.5 mg/kg; for `CC[C@H](C)[C@H]1O[C@]2(C=C[C@@H]1C)C[C@@H]1C[C@@H](C/C=C(\C)[C@@H](O[C@H]3C[C@@H](OC)[C@@H](O[C@H]4C[C@@H](OC)[C@@H](O)[C@H](C)O4)[C@H](C)O3)[C@@H](C)/C=C/C=C3\CO[C@@H]4[C@H](OC(C)=O)C(C)=C[C@@H](C(=O)O1)[C@]34O)O2`, 0.125 mg/kg; for `CC[C@H](C)[C@H]1O[C@]2(C=C[C@@H]1C)C[C@@H]1C[C@@H](C/C=C(\C)[C@@H](O[C@H]3C[C@@H](OC)[C@@H](O[C@H]4C[C@@H](OC)[C@@H](O)[C@H](C)O4)[C@H](C)O3)[C@@H](C)/C=C/C=C3\CO[C@@H]4[C@H](O[Si](C)(C)C(C)(C)C)C(C)=C[C@@H](C(=O)O1)[C@]34O)O2`, >2.5 mg/kg.

For `CC[C@H](C)[C@H]1O[C@]2(C=C[C@@H]1C)C[C@@H]1C[C@@H](C/C=C(\C)[C@@H](O[C@H]3C[C@@H](OC)[C@@H](O[C@H]4C[C@@H](OC)[C@@H](OC(N)=O)[C@H](C)O4)[C@H](C)O3)[C@@H](C)/C=C/C=C3\CO[C@@H]4[C@H](O)C(C)=C[C@@H](C(=O)O1)[C@]34O)O2`, the Dose in [1] is 0.025 mg/kg.

In the case of `CCC(C)[C@H]1O[C@]2(CC(OC(C)=O)[C@@H]1C)C[C@@H]1C[C@@H](C/C=C(\C)[C@@H](OC3CC(OC)C(OC4CC(OC)C(OC(C)=O)C(C)O4)C(C)O3)[C@@H](C)/C=C/C=C3\COc4cc(C)cc(c43)C(=O)O1)O2` (stereo not given in full), the Dose in assay [1] is >2.5 mg/kg. For `CC[C@H](C)[C@H]1O[C@]2(C=C[C@@H]1C)C[C@@H]1C[C@@H](C/C=C(\C)[C@@H](O[C@H]3C[C@@H](OC)[C@@H](O[C@H]4C[C@@H](OC)[C@@H](OC(=O)CNC(C)=O)[C@H](C)O4)[C@H](C)O3)[C@@H](C)/C=C/C=C3\CO[C@@H]4[C@H](O)C(C)=C[C@@H](C(=O)O1)[C@]34O)O2`, in assay [1], the Dose came out at 0.025 mg/kg. In the case of `CC[C@H](C)[C@H]1O[C@]2(CC(O)[C@@H]1C)C[C@@H]1C[C@@H](C/C=C(\C)[C@@H](OC3CC(OC)C(OC4CC(OC)C(OC(C)=O)C(C)O4)C(C)O3)[C@@H](C)/C=C/C=C3\CO[C@@H]4[C@H](OC)C(C)=C[C@@H](C(=O)O1)[C@]34O)O2` (stereo not given in full), the Efficacy (with Haemonchus contortus [2]; with Cooperia oncophora [3]; in assay [4]; in assay [5]; in assay [6]; with Trichostrongylus axei [7]) was >90% in each case. Besides, the Dose in assay [1] was 0.06 mg/kg.

In assay [1], `CC[C@H](C)[C@H]1O[C@]2(C=C[C@@H]1C)C[C@@H]1C[C@@H](C/C=C(\C)[C@@H](O[C@H]3C[C@@H](OC)[C@@H](O[C@H]4C[C@@H](OC)[C@@H](OC(=O)C(C)(C)C)[C@H](C)O4)[C@H](C)O3)[C@@H](C)/C=C/C=C3\CO[C@@H]4[C@H](O)C(C)=C[C@@H](C(=O)O1)[C@]34O)O2` yielded a Dose of 0.5 mg/kg. The compound `CC[C@H](C)[C@H]1O[C@]2(C=C[C@@H]1C)C[C@@H]1C[C@@H](C/C=C(\C)[C@@H](O[C@H]3C[C@@H](OC)[C@@H](O[C@H]4C[C@@H](OC)[C@@H](OC(=O)N(C)C)[C@H](C)O4)[C@H](C)O3)[C@@H](C)/C=C/C=C3\CO[C@@H]4[C@H](O)C(C)=C[C@@H](C(=O)O1)[C@]34O)O2` had a Dose in assay [1] of 0.06 mg/kg. Turning to `CC[C@H](C)[C@H]1O[C@]2(C=C[C@@H]1C)C[C@@H]1C[C@@H](C/C=C(\C)[C@@H](O[C@H]3C[C@@H](OC)[C@@H](O[C@H]4C[C@@H](OC)[C@@H](O[Si](C)(C)C(C)(C)C)[C@H](C)O4)[C@H](C)O3)[C@@H](C)/C=C/C=C3\CO[C@@H]4[C@H](O[Si](C)(C)C(C)(C)C)C(C)=C[C@@H](C(=O)O1)[C@]34O)O2`, in assay [1], the Dose was >2.5 mg/kg.

In the case of `CC[C@H](C)[C@H]1O[C@]2(CC(OC(C)=O)[C@@H]1C)C[C@@H]1C[C@@H](C/C=C(\C)[C@@H](OC3CC(OC)C(OC4CC(OC)C(O)C(C)O4)C(C)O3)[C@@H](C)/C=C/C=C3\CO[C@@H]4[C@H](OC)C(C)=C[C@@H](C(=O)O1)[C@]34O)O2` (stereo not given in full), the Efficacy was 20% in the assay on Haemonchus contortus [8]; 60% in the assay on Cooperia oncophora [9]; 0% in [10]; 20% in assay [11]; 0% in [12]; 0% in the assay on Trichostrongylus axei [13]. Moreover, the Dose in assay [1] is 0.25 mg/kg.
